In PMC2813064 (Bioconjugate chemistry, 2010):
“Also recorded” adds a separate entry of the source.

Assays:
[1] = system: HepG2, 3T3, and CHO cells; assay: In vitro gene transfer; assay type: cell-based; details: 0.5 nmol peptide per µg pGL3, 10 µg pGL3, luciferase at 24 hrs, Fig. 6
Procedure, shortened: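 Plating: HepG2, CHO or 3T3, 5 × 10^5 cells per 35 mm well, about 50% confluent. Transfection: 10 µg pGL3 polyplex (0.5 nmol peptide/µg DNA, 30 µg/ml DNA in 5 mM Hepes/0.27 M mannitol pH 7.5), added dropwise in triplicate for 24 h in MEM with 2 or 10% FBS. Read-out: lysate luciferase (0.5 mM D-luciferin injection, 10 s integration) as fmol per mg protein, mean ± SD of triplicates.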

[2] = Zeta potential of peptide-DNA polyplexes; assay type: physicochemical; details: positive (+ mV); peptide-DNA polyplex 0.5 nmol peptide per µg DNA, 5 mM Hepes, pH 7.4 (footnote), mean of ten measurements
Procedure, shortened: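 Polyplex was made in 5 mM Hepes at 30 µg/ml DNA with 15 nmol/ml peptide. Zeta potential was read on a ZetaPlus instrument straight after QELS particle sizing at a 90° scatter angle, as the mean of ten measurements.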

[3] = system: Erythrocytes; assay: RBC hemolysis assay; assay type: cell-based, mice; details: peptide DNA polyplexes (1.5 nmols and 7.5 µg pGL3), pH 7.4, Fig. 4C
Procedure, shortened: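 Erythrocytes from male ICR mouse heart blood (heparinized) were washed three times in 0.15 M PBS pH 7.4 and diluted to 1.5 × 10^8 cells/ml. 7.5 × 10^6 cells were added to the polyplexes (1.5 nmol peptide, 7.5 µg pGL3) in triplicate and held 1 h at 37°C, then filtered. Filtrate Abs410 nm was expressed against 100% lysis with water replacing PBS.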

[4] = system: CHO cells; assay: In vitro gene transfer; assay type: cell-based; details: 10 µg pGL3, luciferase at 24 hrs, Fig. 5
Procedure, shortened: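 Cells: CHO, 5 × 10^5 per 35 mm well, grown to about 50% confluency in MEM with 2 or 10% FBS, 1 mM sodium pyruvate and pen/strep. Polyplexes: peptide and pGL3 at 0.1–0.75 nmol peptide per µg DNA, in HBM (5 mM Hepes, 0.27 M mannitol, pH 7.5). Triplicate wells, 24 h. Luciferase RLU were converted to fmol by standard curve and normalized to mg protein (BCA).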

Row | Substance | Gene transfer, fold lower than poly(Acr-Arg)2–4-SS-melittin [1] | Zeta Potential [2] [mV] | Hemolytic activity when combined with pGL3 [3] | Gene expression, fold greater than poly(Acr-Arg)4-Mal-melittin [4]
1 | (CWKKGIGAVLKVLTTGLPALISLIKRKRQQ)2 (disulfide) [Dimeric-melittin] | 10–100 fold | – | – | –
2 | W(Lys(Ac)-Arg)4-C-CWKKGIGAVLKVLTTGLPALISLIKRKRQQ (disulfide) [poly(Lys(Ac)-Arg)4-SS-melittin] | – | 20 ± 2.9 | – | –
3 | (Acr-Arg)4-C-CWKKGIGAVLKVLTTGLPALISLIKRKRQQ (disulfide) [poly(Acr-Arg)4-SS-melittin] | – | 29 ± 2.6 | completely neutralized; also recorded: non hemolytic | approximately 1000 fold
4 | (Acr-Arg)3-C-CWKKGIGAVLKVLTTGLPALISLIKRKRQQ (disulfide) [poly(Acr-Arg)3-SS-melittin] | – | 29 ± 4.5 | – | –
5 | (Acr-Arg)2-C-CWKKGIGAVLKVLTTGLPALISLIKRKRQQ (disulfide) [poly(Acr-Arg)2-SS-melittin] | – | 25 ± 2.2 | – | –
